Several values for one entry are separate records, joined by “and”; a condition that tells them apart may be missing. Equal entries are not always repeated.
Tests used:
Assay type in all cases: toxicity, cell-based
[1] = system: Fibroblast; assay: Multiplex assay against human fibroblast; conditions: number of replicates 2
Outline: (§1)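 Hoechst33342, BioTracker Green Microtubule Cytoskeleton Dye, MitoTracker Red and Annexin V Alexa Fluor 680 were added to live cells at seeding, and imaging on a CQ1 microscope at 37°C and 5% CO2 followed compound addition. Gating by CellPathfinder machine learning separated cells into Hoechst high-intensity objects or normal cells, then normal cells into healthy, pyknosed or fragmented nuclei, then pyknosed cells into mitotic or apoptotic. Per cents of healthy-nucleus cells are reported for the tubulin, mitochondrial-mass and membrane-permeability phenotypes.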

[2] = system: HEK-293T; assay: Multiplex assay against HEK293T; conditions: human, number of replicates 2; outline: as §1
[3] = system: U2OS; assay: Multiplex assay against U2OS; conditions: human, number of replicates 2; outline: as §1
[4] = 12 h, 1 µM, compound concentration 1 uM
[5] = 12 h, 10 µM, compound concentration 10 uM
[6] = 24 h, 1 µM, compound concentration 1 uM
[7] = 24 h, 10 µM, compound concentration 10 uM
[8] = 48 h, 1 µM, compound concentration 1 uM
[9] = 48 h, 10 µM, compound concentration 10 uM

O=C1CCCN1CCNc1nc(Nc2ccc(Cl)c(Cl)c2)ncc1C(F)(F)F
Population Apoptotic (%) [1, 4]: 38% and 28% | Population Fragmented Nuclei (%) [1, 4]: 10% and 8% | Population Healthy Nuclei (%) [1, 4]: 76% and 68% | Population Hoechst High Intensity Objects (%) [1, 4]: 0% | Population Membrane Permeable-Phenotype (%) [1, 4]: 2% and 1% | Population Mitochondria Different-Phenotype (%) [1, 4]: 1% | Population Mitotic Cells (%) [1, 4]: 61% and 71% | Population Normal (%) [1, 4]: 100% | Population Pyknosed Nuclei (%) [1, 4]: 13% and 22% | Population Tubulin-Different-Phenotype (%) [1, 4]: 12% and 9% | Total Cell Count [1, 4]: 233 and 219 | Population Apoptotic (%) [1, 5]: 52% and 36% | Population Fragmented Nuclei (%) [1, 5]: 6% and 15% | Population Healthy Nuclei (%) [1, 5]: 40% and 52% | Population Hoechst High Intensity Objects (%) [1, 5]: 0% | Population Membrane Permeable-Phenotype (%) [1, 5]: 19% and 26% | Population Mitochondria Different-Phenotype (%) [1, 5]: 1% and 4% | Population Mitotic Cells (%) [1, 5]: 47% and 63% | Population Normal (%) [1, 5]: 100% | Population Pyknosed Nuclei (%) [1, 5]: 52% and 32% | Population Tubulin-Different-Phenotype (%) [1, 5]: 35% and 50% | Total Cell Count [1, 5]: 138 and 193 | Population Apoptotic (%) [1, 6]: 54% and 41% | Population Fragmented Nuclei (%) [1, 6]: 8% and 6% | Population Healthy Nuclei (%) [1, 6]: 76% and 70% | Population Hoechst High Intensity Objects (%) [1, 6]: 0% | Population Membrane Permeable-Phenotype (%) [1, 6]: 5% | Population Mitochondria Different-Phenotype (%) [1, 6]: 1% and 0% | Population Mitotic Cells (%) [1, 6]: 45% and 58% | Population Normal (%) [1, 6]: 100% | Population Pyknosed Nuclei (%) [1, 6]: 14% and 22% | Population Tubulin-Different-Phenotype (%) [1, 6]: 14% and 9% | Total Cell Count [1, 6]: 234 and 227 | Population Apoptotic (%) [1, 7]: 70% and 60% | Population Fragmented Nuclei (%) [1, 7]: 6% and 15% | Population Healthy Nuclei (%) [1, 7]: 44% and 50% | Population Hoechst High Intensity Objects (%) [1, 7]: 0% | Population Membrane Permeable-Phenotype (%) [1, 7]: 16% and 14% | Population Mitochondria Different-Phenotype (%) [1, 7]: 3% and 5% | Population Mitotic Cells (%) [1, 7]: 29% and 39% | Population Normal (%) [1, 7]: 99% and 100% | Population Pyknosed Nuclei (%) [1, 7]: 48% and 34% | Population Tubulin-Different-Phenotype (%) [1, 7]: 53% and 50% | Total Cell Count [1, 7]: 135 and 198 | Population Apoptotic (%) [1, 8]: 82% and 66% | Population Fragmented Nuclei (%) [1, 8]: 13% and 11% | Population Healthy Nuclei (%) [1, 8]: 73% and 72% | Population Hoechst High Intensity Objects (%) [1, 8]: 0% | Population Membrane Permeable-Phenotype (%) [1, 8]: 2% and 1% | Population Mitochondria Different-Phenotype (%) [1, 8]: 0% | Population Mitotic Cells (%) [1, 8]: 17% and 33% | Population Normal (%) [1, 8]: 100% and 99% | Population Pyknosed Nuclei (%) [1, 8]: 12% and 15% | Population Tubulin-Different-Phenotype (%) [1, 8]: 11% and 6% | Total Cell Count [1, 8]: 230 and 215 | Population Apoptotic (%) [1, 9]: 89% and 74% | Population Fragmented Nuclei (%) [1, 9]: 9% and 17% | Population Healthy Nuclei (%) [1, 9]: 52% and 53% | Population Hoechst High Intensity Objects (%) [1, 9]: 0% | Population Membrane Permeable-Phenotype (%) [1, 9]: 21% and 12% | Population Mitochondria Different-Phenotype (%) [1, 9]: 0% and 2% | Population Mitotic Cells (%) [1, 9]: 10% and 25% | Population Normal (%) [1, 9]: 99% and 100% | Population Pyknosed Nuclei (%) [1, 9]: 37% and 28% | Population Tubulin-Different-Phenotype (%) [1, 9]: 40% and 31% | Total Cell Count [1, 9]: 124 and 180 | Population Apoptotic (%) [2, 4]: 57% and 53% | Population Fragmented Nuclei (%) [2, 4]: 5% and 3% | Population Healthy Nuclei (%) [2, 4]: 80% and 83% | Population Hoechst High Intensity Objects (%) [2, 4]: 9% | Population Membrane Permeable-Phenotype (%) [2, 4]: 3% and 1% | Population Mitochondria Different-Phenotype (%) [2, 4]: 26% and 20% | Population Mitotic Cells (%) [2, 4]: 42% and 46% | Population Normal (%) [2, 4]: 90% | Population Pyknosed Nuclei (%) [2, 4]: 13% | Population Tubulin-Different-Phenotype (%) [2, 4]: 60% and 61% | Total Cell Count [2, 4]: 624 and 889 | Population Apoptotic (%) [2, 5]: 57% and 62% | Population Fragmented Nuclei (%) [2, 5]: 3% and 5% | Population Healthy Nuclei (%) [2, 5]: 76% | Population Hoechst High Intensity Objects (%) [2, 5]: 11% and 7% | Population Membrane Permeable-Phenotype (%) [2, 5]: 5% and 4% | Population Mitochondria Different-Phenotype (%) [2, 5]: 30% and 21% | Population Mitotic Cells (%) [2, 5]: 42% and 37% | Population Normal (%) [2, 5]: 88% and 92% | Population Pyknosed Nuclei (%) [2, 5]: 19% and 18% | Population Tubulin-Different-Phenotype (%) [2, 5]: 67% and 66% | Total Cell Count [2, 5]: 488 and 473 | Population Apoptotic (%) [2, 6]: 57% and 53% | Population Fragmented Nuclei (%) [2, 6]: 9% and 7% | Population Healthy Nuclei (%) [2, 6]: 80% and 81% | Population Hoechst High Intensity Objects (%) [2, 6]: 8% and 9% | Population Membrane Permeable-Phenotype (%) [2, 6]: 2% and 1% | Population Mitochondria Different-Phenotype (%) [2, 6]: 5% and 4% | Population Mitotic Cells (%) [2, 6]: 42% and 46% | Population Normal (%) [2, 6]: 91% and 90% | Population Pyknosed Nuclei (%) [2, 6]: 10% | Population Tubulin-Different-Phenotype (%) [2, 6]: 32% and 31% | Total Cell Count [2, 6]: 951 and 1356 | Population Apoptotic (%) [2, 7]: 56% and 71% | Population Fragmented Nuclei (%) [2, 7]: 7% and 5% | Population Healthy Nuclei (%) [2, 7]: 78% and 79% | Population Hoechst High Intensity Objects (%) [2, 7]: 8% and 7% | Population Membrane Permeable-Phenotype (%) [2, 7]: 5% and 3% | Population Mitochondria Different-Phenotype (%) [2, 7]: 13% and 8% | Population Mitotic Cells (%) [2, 7]: 43% and 28% | Population Normal (%) [2, 7]: 91% and 92% | Population Pyknosed Nuclei (%) [2, 7]: 13% and 15% | Population Tubulin-Different-Phenotype (%) [2, 7]: 39% and 36% | Total Cell Count [2, 7]: 751 and 650 | Population Apoptotic (%) [2, 8]: 17% and 24% | Population Fragmented Nuclei (%) [2, 8]: 14% and 12% | Population Healthy Nuclei (%) [2, 8]: 82% and 83% | Population Hoechst High Intensity Objects (%) [2, 8]: 10% and 12% | Population Membrane Permeable-Phenotype (%) [2, 8]: 6% and 2% | Population Mitochondria Different-Phenotype (%) [2, 8]: 0% | Population Mitotic Cells (%) [2, 8]: 82% and 75% | Population Normal (%) [2, 8]: 89% and 87% | Population Pyknosed Nuclei (%) [2, 8]: 3% | Population Tubulin-Different-Phenotype (%) [2, 8]: 14% and 17% | Total Cell Count [2, 8]: 2336 and 2853 | Population Apoptotic (%) [2, 9]: 23% and 27% | Population Fragmented Nuclei (%) [2, 9]: 11% and 9% | Population Healthy Nuclei (%) [2, 9]: 83% and 86% | Population Hoechst High Intensity Objects (%) [2, 9]: 8% and 5% | Population Membrane Permeable-Phenotype (%) [2, 9]: 5% and 4% | Population Mitochondria Different-Phenotype (%) [2, 9]: 2% and 3% | Population Mitotic Cells (%) [2, 9]: 76% and 72% | Population Normal (%) [2, 9]: 91% and 94% | Population Pyknosed Nuclei (%) [2, 9]: 5% and 4% | Population Tubulin-Different-Phenotype (%) [2, 9]: 16% and 28% | Total Cell Count [2, 9]: 1562 and 1106 | Population Apoptotic (%) [3, 4]: 50% and 68% | Population Fragmented Nuclei (%) [3, 4]: 5% and 3% | Population Healthy Nuclei (%) [3, 4]: 70% and 91% | Population Hoechst High Intensity Objects (%) [3, 4]: 0% | Population Membrane Permeable-Phenotype (%) [3, 4]: 0% and 3% | Population Mitochondria Different-Phenotype (%) [3, 4]: 0% and 1% | Population Mitotic Cells (%) [3, 4]: 50% and 31% | Population Normal (%) [3, 4]: 100% | Population Tubulin-Different-Phenotype (%) [3, 4]: 91% and 81% | Population Apoptotic (%) [3, 5]: 100% and 57% | Population Healthy Nuclei (%) [3, 5]: 73% and 80% | Population Hoechst High Intensity Objects (%) [3, 5]: 0% | Population Membrane Permeable-Phenotype (%) [3, 5]: 7% and 5% | Population Mitochondria Different-Phenotype (%) [3, 5]: 7% and 0% | Population Normal (%) [3, 5]: 100% and 99% | Population Pyknosed Nuclei (%) [3, 5]: 5% and 13% | Population Tubulin-Different-Phenotype (%) [3, 5]: 64% and 50% | Population Apoptotic (%) [3, 6]: 100% and 73% | Population Fragmented Nuclei (%) [3, 6]: 0% and 3% | Population Healthy Nuclei (%) [3, 6]: 90% | Population Hoechst High Intensity Objects (%) [3, 6]: 0% | Population Membrane Permeable-Phenotype (%) [3, 6]: 0% and 2% | Population Mitochondria Different-Phenotype (%) [3, 6]: 0% | Population Normal (%) [3, 6]: 100% | Population Pyknosed Nuclei (%) [3, 6]: 9% and 5% | Population Tubulin-Different-Phenotype (%) [3, 6]: 96% and 79% | Population Apoptotic (%) [3, 7]: 70% and 80% | Population Healthy Nuclei (%) [3, 7]: 86% and 70% | Population Hoechst High Intensity Objects (%) [3, 7]: 0% | Population Membrane Permeable-Phenotype (%) [3, 7]: 3% | Population Mitochondria Different-Phenotype (%) [3, 7]: 1% and 0% | Population Mitotic Cells (%) [3, 7]: 29% and 20% | Population Normal (%) [3, 7]: 100% | Population Pyknosed Nuclei (%) [3, 7]: 10% and 12% | Population Tubulin-Different-Phenotype (%) [3, 7]: 57% and 35% | Population Apoptotic (%) [3, 8]: 71% and 84% | Population Fragmented Nuclei (%) [3, 8]: 8% and 3% | Population Healthy Nuclei (%) [3, 8]: 79% and 92% | Population Hoechst High Intensity Objects (%) [3, 8]: 0% | Population Membrane Permeable-Phenotype (%) [3, 8]: 0% and 1% | Population Mitochondria Different-Phenotype (%) [3, 8]: 2% and 0% | Population Mitotic Cells (%) [3, 8]: 28% and 15% | Population Normal (%) [3, 8]: 100% | Population Pyknosed Nuclei (%) [3, 8]: 12% and 4% | Population Tubulin-Different-Phenotype (%) [3, 8]: 95% and 87% | Population Apoptotic (%) [3, 9]: 86% and 75% | Population Fragmented Nuclei (%) [3, 9]: 5% and 6% | Population Healthy Nuclei (%) [3, 9]: 79% and 76% | Population Hoechst High Intensity Objects (%) [3, 9]: 0% | Population Membrane Permeable-Phenotype (%) [3, 9]: 4% and 2% | Population Mitochondria Different-Phenotype (%) [3, 9]: 0% and 2% | Population Mitotic Cells (%) [3, 9]: 13% and 25% | Population Normal (%) [3, 9]: 99% and 100% | Population Pyknosed Nuclei (%) [3, 9]: 14% and 17% | Population Tubulin-Different-Phenotype (%) [3, 9]: 67% and 47%

— ChEMBL document CHEMBL5303300, “EUbOPEN Chemogenomics Library - Multiplex” (2023)
